Laboratory results from ChEMBL document CHEMBL5360645, “Re-Exploring the Anthracycline Chemical Space for Better Anti-Cancer Compounds” (J Med Chem, 2023).
Calls of active or inactive are those of the source. The calls are words filed in the database; no cut-off is given here.

Columns and labels:
Format in all cases: functional, cell-based
U2OS = experiment: Cytotoxicity against human U2OS cells incubated for 2 hrs by cell titre blue viability assay
MEL-JUSO [1] = experiment: Effect of chromatin damage activity in human MEL-JUSO cells stably expressing PAGFPH2A assessed as histone eviction measured upto 60 mins measured by confocal microscopic analysis
K562 [2] = experiment: Induction of DNA damage in human K562 cells assessed as increase in gammaH2AX at 1 to 5 uM for 2 hrs by Western blotting analysis; conditions: dose 1-5 µM
Outline: (§1)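 K562 cells treated 2 h with drug (10 μM; also 1 and 5 μM), washed and lysed directly in SDS sample buffer. Lysates separated by SDS-PAGE and blotted to PVDF. Probed for γH2AX (1:1000) with β-actin loading control and IRDye 800CW anti-mouse secondary; infrared imaging. γH2AX normalized to actin. Etoposide was the positive control. At 10 μM: mean ± SD of three independent experiments.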

K562 [3] = experiment: Cytotoxicity against human K562 cells incubated for 2 hrs by cell titre blue viability assay; conditions: K562, 2 h
Outline: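 Viability read by CellTiter-Blue, normalized to untreated control and background-corrected. Media: K562 RPMI-1640, MelJuSo IMDM, U2OS DMEM, each with 8% FCS; 5% CO2, 37 °C.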

K562 [4] = experiment: Induction of DNA damage in human K562 cells assessed as DNA double strand break measured by constant gel field electrophoresis
Outline: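 Double-strand breaks resolved by constant-field gel electrophoresis and quantified as broken DNA relative to total DNA. Etoposide was the positive control. Mean ± SD of three independent experiments.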

K562 [5] = experiment: Induction of DNA damage in human K562 cells assessed as increase in gammaH2AX at 10 uM for 2 hrs by Western blotting analysis; outline: as §1
MEL-JUSO [6] = experiment: Cytotoxicity against human MEL-JUSO cells incubated for 2 hrs by cell titre blue viability assay

Row | Structure (SMILES) | IC50 (U2OS) [nM] | Activity (MEL-JUSO [1]) | Activity (K562 [2]) | IC50 (K562 [3]) [nM] | Activity (K562 [4]) | Activity (K562 [5]) | IC50 (MEL-JUSO [6]) [nM]
1 | COc1cccc2c1C(=O)c1c(O)c3c(c(O)c1C2=O)C[C@@](O)(C(=O)CO)C[C@@H]3O[C@H]1C[C@H](N(C)C)[C@H](O[C@H]2C[C@H](O)[C@H](O[C@H]3CCC(=O)[C@H](C)O3)[C@H](C)O2)[C@H](C)O1 (single isomer, unassigned) | 11 | Active | inactive | 19 | inactive | inactive | –
2 | COc1cccc2c1C(=O)c1c(O)c3c(c(O)c1C2=O)C[C@@](O)(C(=O)CO)C[C@@H]3O[C@H]1C[C@H](N2CCCCC2)[C@H](O)[C@H](C)O1 | 105 | Active | inactive | 195 | inactive | inactive | 78
3 | CC(=O)[C@]1(O)Cc2c(O)c3c(c(O)c2[C@@H](O[C@H]2C[C@H](N(C)C)[C@H](O[C@H]4C[C@H](O)[C@H](O[C@H]5CCC(=O)[C@H](C)O5)[C@H](C)O4)[C@H](C)O2)C1)C(=O)c1ccccc1C3=O | 12 | – | inactive | 20 | inactive | inactive | 8
4 | COc1cccc2c1C(=O)c1c(O)c3c(c(O)c1C2=O)C[C@@](O)(C(=O)CO)C[C@@H]3O[C@H]1C[C@H](N2CCOCC2)[C@H](O)[C@H](C)O1 | 77 | Active | inactive | 64 | inactive | inactive | 51
5 | CC[C@@]1(O)C[C@H](O[C@H]2C[C@H](N(C)C)[C@H](O[C@H]3C[C@H](O)[C@H](O[C@H]4CCC(=O)[C@H](C)O4)[C@H](C)O3)[C@H](C)O2)c2c(cc3c(c2O)C(=O)c2c(O)cccc2C3=O)[C@H]1C(=O)OC [ACLARUBICIN] | 209 | – | inactive | 31 | inactive | inactive | 99
6 | CC[C@]1(O)Cc2c(O)c3c(c(O)c2[C@@H](O[C@H]2C[C@H](N)[C@H](O)[C@H](C)O2)C1)C(=O)c1c(OC)cccc1C3=O | 237 | – | Active | 42 | Active | Active | 372
7 | CC(=O)[C@]1(O)Cc2c(O)c3c(c(O)c2[C@@H](O[C@H]2C[C@H](N)[C@H](O)[C@H](C)O2)C1)C(=O)c1ccccc1C3=O [IDARUBICIN] | 24 | – | – | – | – | – | 89
8 | COc1cccc2c1C(=O)c1c(O)c3c(c(O)c1C2=O)C[C@@](O)(C(=O)CO)C[C@@H]3O[C@H]1CC[C@H](O)[C@H](C)O1 | 10000 | Active | Active | 1620 | Active | Active | 2430
9 | CC[C@@]1(O)C[C@H](O[C@H]2C[C@H](N)[C@H](O)[C@H](C)O2)c2c(O)c3c(c(O)c2[C@H]1C(=O)OC)C(=O)c1cccc(O)c1C3=O | 10000 | – | Active | 5320 | Active | Active | 4290
10 | COc1cccc2c1C(=O)c1c(O)c3c(c(O)c1C2=O)C[C@@](O)(CCO)C[C@@H]3O[C@H]1C[C@H](N(C)C)[C@H](O)[C@H](C)O1 | 4210 | Active | inactive | 1620 | inactive | inactive | 2870
11 | COc1cccc2c1C(=O)c1c(O)c3c(c(O)c1C2=O)C[C@@](O)(C(=O)CO)C[C@@H]3O[C@H]1C[C@H](N)[C@H](O)[C@H](C)O1 [DOXORUBICIN] | 339 | Active | – | – | – | – | 523
12 | COc1cccc2c1C(=O)c1c(O)c3c(c(O)c1C2=O)C[C@@](O)(C(=O)CO)C[C@@H]3O[C@H]1C[C@H](O)[C@H](O)[C@H](C)O1 [HYDROXYRUBICIN] | 6790 | Active | Active | 856 | Active | Active | 1900
13 | COc1cccc2c1C(=O)c1c(O)c3c(c(O)c1C2=O)C[C@@](O)(C(=O)CO)C[C@@H]3O[C@H]1C[C@H](O)[C@H](N(C)C)[C@H](C)O1 | 285 | Active | – | 129 | – | – | 433
14 | COc1cccc2c1C(=O)c1c(O)c3c(c(O)c1C2=O)C[C@@](O)(CCO)C[C@@H]3O[C@H]1C[C@H](N)[C@H](O)[C@H](C)O1 [13-DEOXYDOXORUBICIN] | 891 | – | Active | 1790 | Active | Active | 1150
15 | COc1cccc2c1C(=O)c1c(O)c3c(c(O)c1C2=O)C[C@@](O)(C(=O)CO)C[C@@H]3O[C@H]1C[C@H](N=[N+]=[N-])[C@H](O)[C@H](C)O1 | 10000 | Active | Active | 84 | Active | Active | 1220
16 | COc1cccc2c1C(=O)c1c(O)c3c(c(O)c1C2=O)C[C@@](O)(C(=O)CO)C[C@@H]3O[C@H]1C[C@H](N2CCCC2)[C@H](O)[C@H](C)O1 | 122 | Active | inactive | 172 | inactive | inactive | 73
17 | CC(=O)[C@]1(O)Cc2c(O)c3c(c(O)c2[C@@H](O[C@H]2C[C@H](N)[C@H](O[C@H]4C[C@H](O)[C@H](O[C@H]5CCC(=O)[C@H](C)O5)[C@H](C)O4)[C@H](C)O2)C1)C(=O)c1ccccc1C3=O | 376 | – | Active | 230 | Active | Active | 680
18 | CC[C@]1(O)Cc2c(O)c3c(c(O)c2[C@@H](O[C@H]2C[C@H](N(C)C)[C@H](O)[C@H](C)O2)C1)C(=O)c1c(OC)cccc1C3=O | 1360 | Active | inactive | 1180 | inactive | inactive | 1810
19 | COc1cccc2c1C(=O)c1c(O)c3c(c(O)c1C2=O)C[C@@](O)(C(C)=O)C[C@@H]3O[C@H]1C[C@H](N)[C@H](O)[C@H](C)O1 [DAUNORUBICIN] | 61 | – | – | – | – | – | 286
20 | CC[C@@]1(O)C[C@H](O[C@H]2C[C@H](N(C)C)[C@H](O)[C@H](C)O2)c2c(O)c3c(c(O)c2[C@H]1C(=O)OC)C(=O)c1cccc(O)c1C3=O | 1130 | – | inactive | 1100 | inactive | inactive | 835
21 | COc1cccc2c1C(=O)c1c(O)c3c(c(O)c1C2=O)C[C@@](O)(C(=O)CO)C[C@@H]3O[C@H]1C[C@H](O)[C@H](N)[C@H](C)O1 | 1120 | – | Active | 381 | Active | Active | 998
22 | COc1cccc2c1C(=O)c1c(O)c3c(c(O)c1C2=O)C[C@@](O)(C(=O)CO)C[C@@H]3O[C@H]1C[C@H](N2CCC2)[C@H](O)[C@H](C)O1 | 159 | Active | inactive | 379 | inactive | inactive | 297
